In BindingDB's records for doi:10.1021/acsmedchemlett.6b00438 (Rhône-Poulenc Rorer, 2017) one finds IC50 data, which are given here for 1 compound.

Assay [1] addresses Phosphatidylinositol 3-kinase regulatory subunit alpha/4,5-bisphosphate 3-kinase catalytic subunit delta isoform (Homo sapiens, UniProt P27986+O00329). Briefly: Inhibition of full length recombinant human N-terminal His6-tagged PI3K p110delta/human p85alpha expressed in baculovirus infected sf21 cells using PIP2 as substrate preincubated for 30 mins followed by substrate addition by HTRF assay. Background: TR-FRET usually uses a lanthanide donor and a delayed reading to cut background.

The target of assay [2] is T1, Phosphatidylinositol 4,5-bisphosphate 3-kinase catalytic subunit delta isoform (Homo sapiens, UniProt O00329).
T1 sequence (O00329 whole entry): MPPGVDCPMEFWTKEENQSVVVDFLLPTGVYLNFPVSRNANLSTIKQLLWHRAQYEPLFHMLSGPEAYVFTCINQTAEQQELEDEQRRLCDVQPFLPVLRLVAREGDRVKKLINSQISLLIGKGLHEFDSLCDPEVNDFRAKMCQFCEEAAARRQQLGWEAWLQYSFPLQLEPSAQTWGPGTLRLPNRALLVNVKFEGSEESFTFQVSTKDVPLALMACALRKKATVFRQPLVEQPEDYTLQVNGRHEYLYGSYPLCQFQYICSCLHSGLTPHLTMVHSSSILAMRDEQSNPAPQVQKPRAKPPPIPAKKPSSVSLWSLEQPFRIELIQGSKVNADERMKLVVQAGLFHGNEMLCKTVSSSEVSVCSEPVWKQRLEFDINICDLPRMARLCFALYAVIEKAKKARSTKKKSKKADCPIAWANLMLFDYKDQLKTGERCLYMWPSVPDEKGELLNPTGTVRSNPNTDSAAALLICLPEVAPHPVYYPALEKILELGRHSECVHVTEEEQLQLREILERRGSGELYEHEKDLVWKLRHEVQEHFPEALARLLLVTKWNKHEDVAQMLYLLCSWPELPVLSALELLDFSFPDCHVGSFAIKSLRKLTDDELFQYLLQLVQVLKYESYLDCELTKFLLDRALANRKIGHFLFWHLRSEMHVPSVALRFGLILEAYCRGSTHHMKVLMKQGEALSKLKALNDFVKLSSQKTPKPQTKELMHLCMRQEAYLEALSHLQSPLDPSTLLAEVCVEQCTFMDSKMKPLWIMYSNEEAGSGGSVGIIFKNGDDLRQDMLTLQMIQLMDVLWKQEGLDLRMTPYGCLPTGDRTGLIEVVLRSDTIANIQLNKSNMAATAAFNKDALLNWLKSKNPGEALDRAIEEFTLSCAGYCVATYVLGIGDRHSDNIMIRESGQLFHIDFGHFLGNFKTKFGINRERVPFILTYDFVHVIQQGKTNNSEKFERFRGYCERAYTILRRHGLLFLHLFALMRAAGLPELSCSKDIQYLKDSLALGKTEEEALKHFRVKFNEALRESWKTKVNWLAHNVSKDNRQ
Description: Inhibition of PI3Kdelta in human THP1 cells assessed as reduction in MCSF-stimulated akt phosphorylation at Thr308 preincubated for 30 mins followed by MCSF stimulation for 3 mins by ELISA. In a few lines: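 THP-1 cells exposed to compound for 30 min, then stimulated with MCSF at EC80 for 3 min; lysates assayed by ELISA for pAkt (Thr308).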

Phosphatidylinositol 3-kinase regulatory subunit alpha/4,5-bisphosphate 3-kinase catalytic subunit delta isoform, sequence (P27986 whole entry, one chain of several, canonical isoform): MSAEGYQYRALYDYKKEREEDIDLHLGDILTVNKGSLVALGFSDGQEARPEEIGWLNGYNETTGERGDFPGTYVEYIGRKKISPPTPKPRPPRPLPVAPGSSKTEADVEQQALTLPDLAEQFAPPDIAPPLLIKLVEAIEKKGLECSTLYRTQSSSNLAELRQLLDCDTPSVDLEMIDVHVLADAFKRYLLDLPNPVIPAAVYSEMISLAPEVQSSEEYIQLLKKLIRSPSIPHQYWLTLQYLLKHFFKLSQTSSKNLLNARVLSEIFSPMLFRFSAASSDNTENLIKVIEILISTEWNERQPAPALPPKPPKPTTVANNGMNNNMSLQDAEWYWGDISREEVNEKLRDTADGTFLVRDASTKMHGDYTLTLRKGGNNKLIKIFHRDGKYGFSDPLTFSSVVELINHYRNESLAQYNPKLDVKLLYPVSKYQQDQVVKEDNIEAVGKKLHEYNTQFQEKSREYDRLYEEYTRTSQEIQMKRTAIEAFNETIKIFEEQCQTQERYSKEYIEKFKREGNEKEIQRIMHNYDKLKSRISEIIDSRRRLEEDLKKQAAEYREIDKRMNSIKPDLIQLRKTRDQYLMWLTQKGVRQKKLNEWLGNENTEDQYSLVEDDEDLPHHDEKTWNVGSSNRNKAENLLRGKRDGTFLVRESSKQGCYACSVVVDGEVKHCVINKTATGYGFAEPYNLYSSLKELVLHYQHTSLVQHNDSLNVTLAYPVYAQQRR

By IC50 is commonly meant the point on the concentration scale where inhibition reaches its midpoint. In the case of `N#Cc1c(N)ncnc1NC(CC(F)(F)F)c1nn2cccc2c(=O)n1-c1ccccc1` (configuration not stated), the concentration for half-maximal inhibition (IC50) in assay [1] came to 17 nM; in assay [2], 51 nM.
